≈ marks a conversion by molar mass, not a printed value. Calls of active or inactive are those of the source. The rule behind the calls is not given here.
What was measured:
Mus musculus [1] = test: Survival of Staphylococcus aureus Smith infected BALB/c mouse assessed as septicemia protection at 19 mg/kg, sc administered at 1 hr and 3 hrs postinfection after 2 weeks; format: functional, organism-based; set-up: dose 19 mg/kg
Outline: (§1)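 Female Balb/c mice (16-18 g), acclimated one week, 10 per group. Infection IP with 0.5 mL of 10^6 S. aureus (mouse-passaged Smith strain) in 10% hog gastric mucin. Compound dissolved in water, given subcutaneously in 0.5 mL at 1 h and 3 h post-infection as serial 2-fold dilutions from 75 to 0.125 mg/kg. Amikacin and neomycin served as control groups. Moribund mice counted per group; observation over two weeks.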

Escherichia coli = test: Antimicrobial activity against Escherichia coli ATCC 25922 after 20 to 24 hrs; format: functional
Outline: (§2)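 Broth microdilution in duplicate; compound in 2.5% DMSO in water, overnight culture added to a final inoculum of about 10^2-10^3 CFU/well. Growth read as A595 after 20-24 h at 37°C, relative to a no-compound well. MIC reported as a range: complete inhibition at the higher concentration, viable cells at the lower. Ampicillin and tetracycline are the positive controls.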

Mus musculus [2] = test: Survival of Staphylococcus aureus Smith infected BALB/c mouse assessed as septicemia protection at 4.7 mg/kg, sc administered at 1 hr and 3 hrs postinfection after 2 weeks; format: functional, organism-based; set-up: dose 4.7 mg/kg; outline: as §1
Mus musculus [3] = test: Survival of Staphylococcus aureus Smith infected BALB/c mouse assessed as septicemia protection at 1.2 mg/kg, sc administered at 1 hr and 3 hrs postinfection after 2 weeks; format: functional, organism-based; set-up: dose 1.2 mg/kg; outline: as §1
Mus musculus [4] = test: Survival of Staphylococcus aureus Smith infected BALB/c mouse assessed as septicemia protection at 9.4 mg/kg, sc administered at 1 hr and 3 hrs postinfection after 2 weeks; format: functional, organism-based; set-up: dose 9.4 mg/kg; outline: as §1
Mus musculus [5] = test: Survival of Staphylococcus aureus Smith infected BALB/c mouse assessed as septicemia protection at 38 mg/kg, sc administered at 1 hr and 3 hrs postinfection after 2 weeks; format: functional, organism-based; set-up: dose 38 mg/kg; outline: as §1
Mus musculus [6] = test: Survival of Staphylococcus aureus Smith infected BALB/c mouse assessed as septicemia protection at 75 mg/kg, sc administered at 1 hr and 3 hrs postinfection after 2 weeks; format: functional, organism-based; set-up: dose 75 mg/kg; outline: as §1
Mus musculus [7] = test: Survival of Staphylococcus aureus Smith infected BALB/c mouse assessed as septicemia protection at 2.3 mg/kg, sc administered at 1 hr and 3 hrs postinfection after 2 weeks; format: functional, organism-based; set-up: dose 2.3 mg/kg; outline: as §1
Staphylococcus aureus [8] = test: Antimicrobial activity against Staphylococcus aureus ATCC 13709 after 20 to 24 hrs; format: functional; outline: as §2
Mus musculus [9] = test: Survival of Staphylococcus aureus Smith infected BALB/c mouse assessed as septicemia protection at 0.50 mg/kg, sc administered at 1 hr and 3 hrs postinfection after 2 weeks; format: functional, organism-based; set-up: dose 0.5 mg/kg; outline: as §1
Staphylococcus aureus [10] = test: Septicemia protection in Staphylococcus aureus Smith infected sc dosed BALB/c mouse after 2 weeks; format: functional; conditions: 336 h; outline: as §1

Row | Structure (SMILES) | MIC (Escherichia coli) | MIC (Staphylococcus aureus [8]) | also measured
1 | NC[C@@H]1O[C@H](O[C@H]2[C@@H](OCCNCc3cccnc3)[C@H](O[C@@H]3[C@@H](O)[C@H](N)C[C@H](N)[C@H]3O[C@H]3O[C@H](CO)[C@@H](O)[C@H](O)[C@H]3N)O[C@@H]2CO)[C@H](N)[C@@H](O)[C@@H]1O | 12 µg/mL (≈ 16 µM) | < 1.5 µg/mL | Activity (Mus musculus [1]): Active; Activity (Mus musculus [2]): Active; Activity (Mus musculus [3]): Active; Activity (Mus musculus [4]): Active; Activity (Mus musculus [5]): Active; Activity (Mus musculus [6]): Active; Activity (Mus musculus [7]): Active
2 | NC[C@@H]1O[C@H](O[C@H]2[C@@H](OCCNCc3ccnc(N)c3)[C@H](O[C@@H]3[C@@H](O)[C@H](N)C[C@H](N)[C@H]3O[C@H]3O[C@H](CO)[C@@H](O)[C@H](O)[C@H]3N)O[C@@H]2CO)[C@H](N)[C@@H](O)[C@@H]1O | 6 µg/mL (≈ 7.84 µM) | 0.6 µg/mL (≈ 0.784 µM) | –
3 | NC[C@@H]1O[C@H](O[C@H]2[C@@H](OCCNCCc3cc(C(F)(F)F)cc(C(F)(F)F)c3)[C@H](O[C@@H]3[C@@H](O)[C@H](N)C[C@H](N)[C@H]3O[C@H]3O[C@H](CO)[C@@H](O)[C@H](O)[C@H]3N)O[C@@H]2CO)[C@H](N)[C@@H](O)[C@@H]1O | > 10 µg/mL | 2.5 µg/mL (≈ 2.78 µM) | –
4 | CN(C)CCO[C@H]1[C@H](O[C@@H]2[C@@H](O)[C@H](N)C[C@H](N)[C@H]2O[C@H]2O[C@H](CO)[C@@H](O)[C@H](O)[C@H]2N)O[C@H](CO)[C@H]1O[C@H]1O[C@@H](CN)[C@@H](O)[C@H](O)[C@H]1N | 12 µg/mL (≈ 17.5 µM) | 6 µg/mL (≈ 8.74 µM) | –
5 | CC(C)(C)CCNCCO[C@H]1[C@H](O[C@@H]2[C@@H](O)[C@H](N)C[C@H](N)[C@H]2O[C@H]2O[C@H](CO)[C@@H](O)[C@H](O)[C@H]2N)O[C@H](CO)[C@H]1O[C@H]1O[C@@H](CN)[C@@H](O)[C@H](O)[C@H]1N | 10 µg/mL (≈ 13.5 µM) | 0.6 µg/mL (≈ 0.808 µM) | –
6 | NC[C@@H]1O[C@H](O[C@H]2[C@@H](OCCN(CCCc3ccccc3)CCc3ccccc3)[C@H](O[C@H]3C(O[C@H]4O[C@H](CO)[C@@H](O)[C@H](O)[C@H]4N)[C@@H](N)C[C@@H](N)[C@@H]3O)O[C@@H]2CO)[C@H](N)[C@@H](O)[C@@H]1O (some centres not stated) | 10 µg/mL (≈ 11.4 µM) | 0.6 µg/mL (≈ 0.681 µM) | –
7 | NC[C@@H]1O[C@H](O[C@H]2[C@@H](OCCCc3ccccc3)[C@H](O[C@@H]3[C@@H](O)[C@H](N)C[C@H](N)[C@H]3O[C@H]3O[C@H](CO)[C@@H](O)[C@H](O)[C@H]3N)O[C@@H]2CO)[C@H](N)[C@@H](O)[C@@H]1O | 20 µg/mL (≈ 27.3 µM) | 3 µg/mL (≈ 4.09 µM) | –
8 | NCCO[C@H]1[C@H](O[C@@H]2[C@@H](O)[C@H](N)C[C@H](N)[C@H]2O[C@H]2O[C@H](CO)[C@@H](O)[C@H](O)[C@H]2N)O[C@H](CO)[C@H]1O[C@H]1O[C@@H](CN)[C@@H](O)[C@H](O)[C@H]1N | 12 µg/mL (≈ 18.2 µM) | 2 µg/mL (≈ 3.04 µM) | –
9 | NC[C@@H]1O[C@H](O[C@H]2[C@@H](OCCO)[C@H](O[C@@H]3[C@@H](O)[C@H](N)C[C@H](N)[C@H]3O[C@H]3O[C@H](CO)[C@@H](O)[C@H](O)[C@H]3N)O[C@@H]2CO)[C@H](N)[C@@H](O)[C@@H]1O | 12 µg/mL (≈ 18.2 µM) | 12 µg/mL (≈ 18.2 µM) | –
10 | NC[C@@H]1O[C@H](O[C@H]2[C@@H](OCCNCCC3CC4CCC3C4)[C@H](O[C@@H]3[C@@H](O)[C@H](N)C[C@H](N)[C@H]3O[C@H]3O[C@H](CO)[C@@H](O)[C@H](O)[C@H]3N)O[C@@H]2CO)[C@H](N)[C@@H](O)[C@@H]1O (some centres not stated) | > 10 µg/mL | 5 µg/mL (≈ 6.4 µM) | –
11 | NC[C@@H]1O[C@H](O[C@H]2[C@@H](OCCNc3cnc4ccccc4c3)[C@H](O[C@@H]3[C@@H](O)[C@H](N)C[C@H](N)[C@H]3O[C@H]3O[C@H](CO)[C@@H](O)[C@H](O)[C@H]3N)O[C@@H]2CO)[C@H](N)[C@@H](O)[C@@H]1O | 12 µg/mL (≈ 15.3 µM) | 1 µg/mL (≈ 1.27 µM) | –
12 | NC[C@@H]1O[C@H](O[C@H]2[C@@H](OCCc3ccccc3)[C@H](O[C@@H]3[C@@H](O)[C@H](N)C[C@H](N)[C@H]3O[C@H]3O[C@H](CO)[C@@H](O)[C@H](O)[C@H]3N)O[C@@H]2CO)[C@H](N)[C@@H](O)[C@@H]1O | > 50 µg/mL | 6 µg/mL (≈ 8.34 µM) | –
13 | NC[C@@H]1O[C@H](O[C@H]2[C@@H](OCCNCCc3ccccc3)[C@H](O[C@@H]3[C@@H](O)[C@H](N)C[C@H](N)[C@H]3O[C@H]3O[C@H](CO)[C@@H](O)[C@H](O)[C@H]3N)O[C@@H]2CO)[C@H](N)[C@@H](O)[C@@H]1O | 3 µg/mL (≈ 3.93 µM) | 0.3 µg/mL (≈ 0.393 µM) | Activity (Mus musculus [1]): Active; Activity (Mus musculus [2]): Active; Activity (Mus musculus [3]): Active; Activity (Mus musculus [5]): Active; Activity (Mus musculus [9]): Active; ED90 (Staphylococcus aureus [10]): 0.25 mg/kg
14 | NC[C@@H]1O[C@H](O[C@H]2[C@@H](OCCOCCCc3ccccc3)[C@H](O[C@@H]3[C@@H](O)[C@H](N)C[C@H](N)[C@H]3O[C@H]3O[C@H](CO)[C@@H](O)[C@H](O)[C@H]3N)O[C@@H]2CO)[C@H](N)[C@@H](O)[C@@H]1O | 20 µg/mL (≈ 25.7 µM) | 5 µg/mL (≈ 6.43 µM) | –
15 | NC[C@@H]1O[C@H](O[C@H]2[C@@H](OCCNCCN3C(=O)c4cccc5cccc(c45)C3=O)[C@H](O[C@@H]3[C@@H](O)[C@H](N)C[C@H](N)[C@H]3O[C@H]3O[C@H](CO)[C@@H](O)[C@H](O)[C@H]3N)O[C@@H]2CO)[C@H](N)[C@@H](O)[C@@H]1O | > 40 µg/mL | 10 µg/mL (≈ 11.3 µM) | –
16 | NC[C@@H]1O[C@H](O[C@H]2[C@@H](OCCNC3C4CC5CC3CC(C4)C5O)[C@H](O[C@@H]3[C@@H](O)[C@H](N)C[C@H](N)[C@H]3O[C@H]3O[C@H](CO)[C@@H](O)[C@H](O)[C@H]3N)O[C@@H]2CO)[C@H](N)[C@@H](O)[C@@H]1O (some centres not stated) | 20 µg/mL (≈ 24.7 µM) | 1 µg/mL (≈ 1.24 µM) | –
17 | NCCCNCCO[C@H]1[C@H](O[C@@H]2[C@@H](O)[C@H](N)C[C@H](N)[C@H]2O[C@H]2O[C@H](CO)[C@@H](O)[C@H](O)[C@H]2N)O[C@H](CO)[C@H]1O[C@H]1O[C@@H](CN)[C@@H](O)[C@H](O)[C@H]1N | 25 µg/mL (≈ 34.9 µM) | 3 µg/mL (≈ 4.19 µM) | –
18 | NC[C@@H]1O[C@H](O[C@H]2[C@@H](OCCNC3CCCNC3)[C@H](O[C@@H]3[C@@H](O)[C@H](N)C[C@H](N)[C@H]3O[C@H]3O[C@H](CO)[C@@H](O)[C@H](O)[C@H]3N)O[C@@H]2CO)[C@H](N)[C@@H](O)[C@@H]1O (some centres not stated) | 1.5 µg/mL (≈ 2.02 µM) | 3 µg/mL (≈ 4.04 µM) | –
19 | NC[C@@H]1O[C@H](O[C@H]2[C@@H](OCCNCCCc3ccccc3)[C@H](O[C@@H]3[C@@H](O)[C@H](N)C[C@H](N)[C@H]3O[C@H]3O[C@H](CO)[C@@H](O)[C@H](O)[C@H]3N)O[C@@H]2CO)[C@H](N)[C@@H](O)[C@@H]1O | 3 µg/mL (≈ 3.86 µM) | 0.6 µg/mL (≈ 0.772 µM) | –
20 | NCCNCCO[C@H]1[C@H](O[C@@H]2[C@@H](O)[C@H](N)C[C@H](N)[C@H]2O[C@H]2O[C@H](CO)[C@@H](O)[C@H](O)[C@H]2N)O[C@H](CO)[C@H]1O[C@H]1O[C@@H](CN)[C@@H](O)[C@H](O)[C@H]1N | 6 µg/mL (≈ 8.55 µM) | 2 µg/mL (≈ 2.85 µM) | –
21 | NCCO[C@H]1[C@H](O[C@@H]2[C@@H](O)[C@H](N)C[C@H](N)[C@H]2O[C@H]2O[C@H](CO)[C@@H](O)[C@H](O)[C@H]2N)O[C@H](CO)[C@H]1O | 6 µg/mL (≈ 12 µM) | 12 µg/mL (≈ 24.1 µM) | –
22 | COc1ccc(CCNCCO[C@H]2[C@H](O[C@@H]3[C@@H](O)[C@H](N)C[C@H](N)[C@H]3O[C@H]3O[C@H](CO)[C@@H](O)[C@H](O)[C@H]3N)O[C@H](CO)[C@H]2O[C@H]2O[C@@H](CN)[C@@H](O)[C@H](O)[C@H]2N)cc1 | 5 µg/mL (≈ 6.31 µM) | < 0.6 µg/mL | –
